# Measured values reported in ChEMBL document CHEMBL4368858, “Search for a 5-CT alternative. In vitro and in vivo evaluation of novel pharmacological tools: 3-(1-alkyl-1H-imidazol-5-yl)-1H-indole-5-carboxamides, low-basicity 5-HT7 receptor agonists” (Medchemcomm, 2018).
# pIC50, pKi: −log10 of the molar value. Calls of active or inactive are those of the source.
# Key:
# [1] = molecular target: T1, 5-hydroxytryptamine receptor 2A (Homo sapiens, UniProt P28223); assay: Displacement of [3H]-ketanserin from recombinant human 5HT2A receptor expressed in CHOK1 cells measured after 1 hr by microbeta counting method; assay type: cell-based
# In short: (§1)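 Radioligand displacement on cloned human receptors stably expressed in HEK-293 cells, except 5-HT2A, which was expressed in CHO cells. Radioligands: [3H]-LSD for 5-HT6, [3H]-5-CT for 5-HT7, [3H]-ketanserin for 5-HT2A, [3H]-raclopride for D2.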
# [2] = molecular target: T2, 5-hydroxytryptamine receptor 6 (Homo sapiens, UniProt P50406); assay: Displacement of [3H]-LSD from recombinant human 5HT6 receptor expressed in HEK293 cells measured after 1 hr by microbeta counting method; assay type: cell-based; in short: as §1
# [3] = molecular target: D(2) dopamine receptor (Homo sapiens, UniProt P14416); assay: Displacement of [3H]-raclopride from recombinant human D2LR receptor expressed in HEK293 cells measured after 1 hr by microbeta counting method; assay type: cell-based; in short: as §1
# [4] = molecular target: T3, 5-hydroxytryptamine receptor 1A (Homo sapiens, UniProt P08908); assay: Displacement of [3H]8-OH-DPAT from recombinant human 5-HT1A receptor after 60 mins by scintillation counting analysis
# T3 sequence (P08908 whole entry): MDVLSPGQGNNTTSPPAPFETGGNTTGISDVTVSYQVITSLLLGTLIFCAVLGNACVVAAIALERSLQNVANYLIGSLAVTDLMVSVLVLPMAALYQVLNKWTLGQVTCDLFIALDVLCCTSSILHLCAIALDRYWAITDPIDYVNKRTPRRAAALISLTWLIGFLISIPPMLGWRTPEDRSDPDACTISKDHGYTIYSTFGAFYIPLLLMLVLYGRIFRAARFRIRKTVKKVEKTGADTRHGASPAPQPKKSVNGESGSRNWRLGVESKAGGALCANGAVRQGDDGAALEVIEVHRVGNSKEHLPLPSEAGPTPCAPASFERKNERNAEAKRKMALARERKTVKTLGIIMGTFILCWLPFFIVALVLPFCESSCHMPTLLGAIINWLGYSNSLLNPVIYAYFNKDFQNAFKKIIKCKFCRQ
# In short: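 Radioligand displacement at cloned human 5-HT1A receptor stably expressed in HEK-293 cells, with [3H]-8-OH-DPAT as the radioligand.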
# [5] = molecular target: T1, 5-hydroxytryptamine receptor 2A; assay: Displacement of [3H]ketanserin from recombinant human 5-HT2A receptor after 60 mins by scintillation counting analysis
# In short: (§2)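 Cloned human 5-HT2A receptor stably expressed in CHO cells; displacement of [3H]-ketanserin.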
# [6] = molecular target: T2, 5-hydroxytryptamine receptor 6; assay: Displacement of [3H]LSD from human recombinant 5-HT6 receptor after 120 mins by scintillation counting analysis
# In short: (§3)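 Cloned human 5-HT6 receptor stably expressed in HEK-293 cells; displacement of [3H]-LSD.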
# [7] = species on record: Homo sapiens; assay: Selectivity ratio of Ki for displacement of [3H]-8-OH-DPAT from recombinant human 5HT1A receptor expressed in HEK293 cell membranes to Ki for displacement of [3H]-5-CT from recombinant human 5HT7b receptor expressed in HEK293 cell membranes
# [8] = Permeability of the compound by PAMPA; assay type: ADME; details: read-out: permeability
# In short: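 Passive permeability measured on a pre-coated PAMPA plate system. Concentrations were quantified against calibration curves made by capillary electrophoresis with diode-array detection. The permeability coefficient Pe is reported in 10^-6 cm s^-1 as mean ± SD of triplicates.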
# [9] = molecular target: P-glycoprotein (ABCB1) (Homo sapiens, UniProt P08183); assay: Inhibition of recombinant human membrane bound Pgp assessed as basal ATP consumption at 100 uM after 40 mins by Pgp-Glo luminescence assay relative to control; parameters: scale not given: the % may be the effect or the level left; details: read-out: Activity
# In short: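 Pgp-Glo luminescence assay measuring Pgp ATP consumption. Compounds incubated with Pgp membranes at 100 μM for 40 min at 37 °C in triplicate. Na3VO4 (100 μM) used as reference inhibitor and verapamil (200 μM) as stimulator; basal activity taken as the vanadate-versus-untreated signal difference.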
# [10] = Drug metabolism in human liver microsomes measured after 120 mins in presence of NADPH generating system by UPLC analysis; assay type: ADME, Microsome; details: for Drug metabolism: microsomes, 2 h
# In short: (§4)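 Incubation with human, rat or mouse liver microsomes for 120 min at 37 °C with an NADPH regeneration system. Reaction mixtures analysed by UPLC for metabolites and % substrate metabolized.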
# [11] = Drug metabolism in rat liver microsomes measured after 120 mins in presence of NADPH generating system by UPLC analysis; assay type: ADME, Microsome; details: for metabolised at 2 h: liver microsomes, read-out: Drug metabolism; in short: as §4
# [12] = Drug metabolism in mouse liver microsomes measured after 120 mins in presence of NADPH generating system by UPLC analysis; assay type: ADME, Microsome; details: read-out: Drug metabolism; in short: as §4
# [13] = Retention time of the compound in mouse liver microsomes in presence of NADPH generating system by UPLC analysis; assay type: ADME, Microsome; in short: as §4
# [14] = molecular target: CYP3A4 (Homo sapiens, UniProt P08684); assay: Inhibition of CYP3A4 (unknown origin) assessed as residual activity at 10 uM using beetle D-luciferin as substrate by CYP450-Glo assay relative to control; assay type: ADME; details: CYP3A4 enzyme (unknown origin), probe beetle D-luciferin, read-out: Activity
# In short: (§5)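 Luminescent P450-Glo assays for CYP3A4, CYP2D6 and CYP2C9 run per the kit protocol. Triplicate wells, final concentrations 0.01–25 μM, same across all three isoforms. Activity given as % of control.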
# [15] = molecular target: CYP2D6 (Homo sapiens, UniProt P10635); assay: Inhibition of CYP2D6 (unknown origin) assessed as residual activity at 10 uM using beetle D-luciferin as substrate by CYP450-Glo assay relative to control; assay type: ADME; details: CYP2D6 enzyme (unknown origin), probe beetle D-luciferin, read-out: Activity; in short: as §5
# [16] = molecular target: CYP2C9 (Homo sapiens, UniProt P11712); assay: Inhibition of CYP2C9 (unknown origin) assessed as residual activity at 25 uM using beetle D-luciferin as substrate by CYP450-Glo assay relative to control; assay type: ADME; details: CYP2C9 enzyme (unknown origin), probe beetle D-luciferin, read-out: Activity; in short: as §5
# [17] = molecular target: Cytochrome P450 3A4 (Homo sapiens, UniProt P08684); assay: Inhibition of CYP3A4 (unknown origin) using beetle D-luciferin as substrate by CYP450-Glo assay; assay type: ADME
# [18] = molecular target: Cytochrome P450 2D6 (Homo sapiens, UniProt P10635); assay: Inhibition of CYP2D6 (unknown origin) using beetle D-luciferin as substrate by CYP450-Glo assay; assay type: ADME
# [19] = Hepatotoxicity against human HepG2 cells assessed as ATP level at 100 uM after 3 hrs by CellTiter-Glo luminescent cell viability assay relative to control; assay type: toxicity, cell-based; details: read-out: Activity
# In short: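 HepG2 cells exposed 3 h at 1, 10 and 100 μM. […] Run in quadruplicate; result given as % of control.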
# [20] = Mutagenicity in Salmonella typhimurium TA100 assessed as revertant colonies at 10 uM by Ames test; assay type: toxicity; details: salmonella enterica subsp. enterica serovar typhimurium
# In short: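 Ames microplate fluctuation assay with S. typhimurium TA100 in 384-well format, run in triplicate. Medium control baseline defined as mean revertants in growth medium + 1% DMSO plus one SD. Positive wells counted; a 2-fold increase over baseline flagged as a mutagen alert.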
# [21] = test system: Mus musculus; assay: Reversal of MK-801-induced cognitive impairment in mouse assessed increase in novel object recognition at 1 mg/kg treated for 60 mins followed by MK-801 addition 30 mins prior to testing by novel object recognition test; assay type: functional, organism-based
# In short: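 Mice adapted to an open field for 10 min. Next day: MK-801 0.3 mg kg-1 i.p. given 30 min before training, with the test compound given 60 min before MK-801. Training (T1) used two identical objects; in the retention trial 1 h later one object was replaced by a novel one. Exploration of each object was scored over 5 min. Means ± SEM.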
# [22] = Toxicity in albino Swiss mouse assessed as effect on body temperature at 1 to 15 mg/kg; assay type: organism-based; details: in vivo
# In short: (§6)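 Albino Swiss mice housed singly 24 h before test, dosed 1, 5 or 15 mg kg-1 60 min before test. Rectal temperature read to 0.1 °C at t = 0 (T1) and +15 min (T2) after transfer to a new cage. SIH taken as T2 − T1; T1 compared with vehicle for basal temperature effect. Groups of 8–10; one-way ANOVA with Dunnett's test.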
# [23] = test system: Mus musculus; assay: Anxiolytic-like activity in albino Swiss mouse assessed as reduction in stress-induced hyperthermia by measuring reduction in body temperature at 15 mg/kg administered 60 mins prior to testing measured for 15 mins; assay type: functional, organism-based; in short: as §6
# [24] = molecular target: T3, 5-hydroxytryptamine receptor 1A; assay: Displacement of [3H]-8-OH-DPAT from recombinant human 5HT1A receptor expressed in HEK293 cells measured after 1 hr by microbeta counting method; assay type: cell-based
# In short: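 Cloned human 5-HT1A receptor stably expressed in HEK-293 cells; displacement of [3H]-8-OH-DPAT.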
# [25] = molecular target: 5-hydroxytryptamine receptor 7 (Homo sapiens, UniProt P34969); assay: Displacement of [3H]-5-CT from recombinant human 5HT7b receptor expressed in HEK293 cells measured after 1 hr by microbeta counting method; assay type: cell-based; in short: as §1
# [26] = Retention time of the compound in rat liver microsomes in presence of NADPH generating system by UPLC analysis; assay type: ADME, Microsome
# In short: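 Incubated with rat liver microsomes plus an NADPH regeneration system for 120 min at 37 °C. Reaction mixtures were analysed by UPLC to detect metabolites and their retention times.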
# [27] = test system: HEK293; assay: Cytotoxicity against HEK293 cells assessed as reduction in cell viability at 1 uM after 72 hrs by MTS assay relative to control; details: human, hek293, 72 h
# [28] = molecular target: T1, 5-hydroxytryptamine receptor 2A; assay: Displacement of [3H]ketanserin from recombinant human 5-HT2A receptor expressed in cell membrane after 1.5 hrs by scintillation counting analysis; assay type: cell membranes; in short: as §2
# [29] = molecular target: 5-hydroxytryptamine receptor 5A (Homo sapiens, UniProt P47898); assay: Displacement of [3H]LSD from human recombinant 5-HT5A receptor expressed in cell membrane after 1.5 hrs by scintillation counting analysis; assay type: cell membranes
# [30] = molecular target: T2, 5-hydroxytryptamine receptor 6; assay: Displacement of [3H]LSD from human recombinant 5-HT6 receptor expressed in cell membrane after 1.5 hrs by scintillation counting analysis; assay type: cell membranes; in short: as §3
# P-glycoprotein (ABCB1), sequence (P08183 whole entry): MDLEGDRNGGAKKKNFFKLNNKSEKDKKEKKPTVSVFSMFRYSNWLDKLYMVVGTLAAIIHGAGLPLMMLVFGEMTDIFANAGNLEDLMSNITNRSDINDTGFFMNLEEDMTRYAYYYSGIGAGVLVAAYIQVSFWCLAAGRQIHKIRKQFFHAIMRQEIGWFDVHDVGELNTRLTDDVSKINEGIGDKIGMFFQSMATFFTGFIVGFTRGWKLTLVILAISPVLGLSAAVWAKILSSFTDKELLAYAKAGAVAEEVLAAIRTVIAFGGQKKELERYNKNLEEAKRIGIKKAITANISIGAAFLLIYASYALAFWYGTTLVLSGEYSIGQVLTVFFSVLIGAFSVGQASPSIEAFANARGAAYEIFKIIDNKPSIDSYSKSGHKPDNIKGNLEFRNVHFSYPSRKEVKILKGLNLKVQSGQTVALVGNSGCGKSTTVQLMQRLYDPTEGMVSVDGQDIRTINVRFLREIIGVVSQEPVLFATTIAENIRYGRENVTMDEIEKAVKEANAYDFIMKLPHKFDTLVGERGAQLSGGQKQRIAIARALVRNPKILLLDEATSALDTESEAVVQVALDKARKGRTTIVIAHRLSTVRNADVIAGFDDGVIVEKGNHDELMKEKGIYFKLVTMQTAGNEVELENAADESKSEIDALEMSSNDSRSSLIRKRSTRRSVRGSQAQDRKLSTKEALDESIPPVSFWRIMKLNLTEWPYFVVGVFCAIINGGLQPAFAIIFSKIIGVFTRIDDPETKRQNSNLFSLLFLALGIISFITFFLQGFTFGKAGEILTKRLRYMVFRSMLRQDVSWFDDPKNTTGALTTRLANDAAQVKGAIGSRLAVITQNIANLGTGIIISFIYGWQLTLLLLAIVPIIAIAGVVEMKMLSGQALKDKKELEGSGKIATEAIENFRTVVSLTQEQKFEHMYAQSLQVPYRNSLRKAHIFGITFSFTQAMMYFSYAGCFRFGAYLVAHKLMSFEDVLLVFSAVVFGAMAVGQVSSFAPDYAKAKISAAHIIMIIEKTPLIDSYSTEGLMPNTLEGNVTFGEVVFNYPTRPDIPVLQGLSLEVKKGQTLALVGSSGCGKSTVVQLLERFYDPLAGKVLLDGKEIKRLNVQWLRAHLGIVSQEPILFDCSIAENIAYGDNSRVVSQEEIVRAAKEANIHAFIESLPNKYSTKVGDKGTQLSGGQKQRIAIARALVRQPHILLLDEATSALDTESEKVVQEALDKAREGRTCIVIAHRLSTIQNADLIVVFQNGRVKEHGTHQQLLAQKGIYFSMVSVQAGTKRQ
# 5-hydroxytryptamine receptor 7, sequence (P34969 whole entry): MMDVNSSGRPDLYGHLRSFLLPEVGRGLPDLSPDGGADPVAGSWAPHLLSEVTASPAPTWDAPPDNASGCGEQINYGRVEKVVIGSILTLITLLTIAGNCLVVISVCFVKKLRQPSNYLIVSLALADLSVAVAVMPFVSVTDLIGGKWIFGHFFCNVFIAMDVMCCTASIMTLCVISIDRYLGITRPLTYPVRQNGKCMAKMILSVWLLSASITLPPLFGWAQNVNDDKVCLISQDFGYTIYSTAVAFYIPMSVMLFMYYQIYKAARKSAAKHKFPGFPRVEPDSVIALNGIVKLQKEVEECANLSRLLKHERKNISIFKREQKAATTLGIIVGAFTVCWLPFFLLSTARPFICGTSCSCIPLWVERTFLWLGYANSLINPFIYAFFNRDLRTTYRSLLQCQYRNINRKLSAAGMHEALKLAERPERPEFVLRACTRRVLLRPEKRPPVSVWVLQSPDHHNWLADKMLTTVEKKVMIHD
# T1 sequence (P28223 whole entry): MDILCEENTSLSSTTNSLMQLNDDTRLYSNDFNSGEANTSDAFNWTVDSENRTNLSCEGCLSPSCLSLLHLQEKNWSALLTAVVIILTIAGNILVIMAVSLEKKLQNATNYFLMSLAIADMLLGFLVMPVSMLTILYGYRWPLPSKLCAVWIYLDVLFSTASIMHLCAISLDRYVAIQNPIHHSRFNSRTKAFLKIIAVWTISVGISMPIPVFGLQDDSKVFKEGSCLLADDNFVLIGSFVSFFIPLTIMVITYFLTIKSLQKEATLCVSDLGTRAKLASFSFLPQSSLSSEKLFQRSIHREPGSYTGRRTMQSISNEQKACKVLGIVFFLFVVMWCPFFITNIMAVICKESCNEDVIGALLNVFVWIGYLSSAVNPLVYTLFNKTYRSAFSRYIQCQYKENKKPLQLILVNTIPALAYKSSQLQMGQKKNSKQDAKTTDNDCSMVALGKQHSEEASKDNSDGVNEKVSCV
# D(2) dopamine receptor, sequence (P14416 whole entry): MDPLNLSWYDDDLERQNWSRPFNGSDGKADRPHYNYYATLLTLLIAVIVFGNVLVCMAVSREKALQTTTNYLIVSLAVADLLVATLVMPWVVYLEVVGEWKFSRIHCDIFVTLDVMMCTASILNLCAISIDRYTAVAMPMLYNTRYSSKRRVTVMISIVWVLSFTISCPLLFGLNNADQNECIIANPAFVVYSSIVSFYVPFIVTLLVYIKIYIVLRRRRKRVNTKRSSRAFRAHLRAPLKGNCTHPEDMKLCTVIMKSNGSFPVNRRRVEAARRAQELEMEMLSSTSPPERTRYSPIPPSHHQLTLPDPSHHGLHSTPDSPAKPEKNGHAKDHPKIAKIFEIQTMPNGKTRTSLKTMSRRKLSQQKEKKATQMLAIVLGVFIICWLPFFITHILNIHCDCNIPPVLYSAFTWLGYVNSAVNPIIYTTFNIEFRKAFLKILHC
# T2 sequence (P50406 whole entry): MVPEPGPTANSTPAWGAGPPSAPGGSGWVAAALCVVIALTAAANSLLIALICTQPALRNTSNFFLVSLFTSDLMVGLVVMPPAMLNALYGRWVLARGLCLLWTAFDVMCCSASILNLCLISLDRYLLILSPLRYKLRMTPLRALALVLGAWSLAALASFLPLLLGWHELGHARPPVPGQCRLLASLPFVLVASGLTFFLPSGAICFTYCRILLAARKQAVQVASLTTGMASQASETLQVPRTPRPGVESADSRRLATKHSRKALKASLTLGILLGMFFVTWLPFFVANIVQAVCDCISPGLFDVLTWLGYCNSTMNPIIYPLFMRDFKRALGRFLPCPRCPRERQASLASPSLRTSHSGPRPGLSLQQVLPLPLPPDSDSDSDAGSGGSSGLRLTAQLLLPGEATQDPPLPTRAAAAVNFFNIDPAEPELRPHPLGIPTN
# CYP2D6, sequence (P10635 whole entry): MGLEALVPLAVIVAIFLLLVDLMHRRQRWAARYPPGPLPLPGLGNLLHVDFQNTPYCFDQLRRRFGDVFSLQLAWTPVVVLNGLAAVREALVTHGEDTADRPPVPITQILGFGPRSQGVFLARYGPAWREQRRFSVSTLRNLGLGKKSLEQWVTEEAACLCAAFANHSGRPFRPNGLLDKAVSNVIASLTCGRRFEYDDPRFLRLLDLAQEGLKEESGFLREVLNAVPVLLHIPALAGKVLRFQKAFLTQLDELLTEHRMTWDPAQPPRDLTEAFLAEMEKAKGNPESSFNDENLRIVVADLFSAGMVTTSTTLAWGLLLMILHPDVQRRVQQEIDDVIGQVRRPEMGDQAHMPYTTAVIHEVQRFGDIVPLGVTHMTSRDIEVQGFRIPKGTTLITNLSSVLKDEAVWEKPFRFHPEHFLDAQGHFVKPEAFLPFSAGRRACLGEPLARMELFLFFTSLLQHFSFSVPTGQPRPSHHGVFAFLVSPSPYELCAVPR
# CYP2C9, sequence (P11712 whole entry): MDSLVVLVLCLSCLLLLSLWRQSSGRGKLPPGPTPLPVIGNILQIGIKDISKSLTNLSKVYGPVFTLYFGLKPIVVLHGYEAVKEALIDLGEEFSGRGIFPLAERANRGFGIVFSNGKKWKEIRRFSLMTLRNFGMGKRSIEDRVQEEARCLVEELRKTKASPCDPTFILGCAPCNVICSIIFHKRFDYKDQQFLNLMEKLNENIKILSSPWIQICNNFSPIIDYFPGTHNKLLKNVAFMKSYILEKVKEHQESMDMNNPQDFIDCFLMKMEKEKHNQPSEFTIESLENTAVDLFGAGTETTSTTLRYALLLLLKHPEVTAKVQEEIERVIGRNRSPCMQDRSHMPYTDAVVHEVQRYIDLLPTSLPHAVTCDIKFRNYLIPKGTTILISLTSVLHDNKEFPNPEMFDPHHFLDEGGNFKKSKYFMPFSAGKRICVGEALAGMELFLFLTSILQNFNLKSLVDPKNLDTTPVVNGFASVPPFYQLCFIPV
# CYP3A4, sequence (P08684 whole entry, canonical isoform): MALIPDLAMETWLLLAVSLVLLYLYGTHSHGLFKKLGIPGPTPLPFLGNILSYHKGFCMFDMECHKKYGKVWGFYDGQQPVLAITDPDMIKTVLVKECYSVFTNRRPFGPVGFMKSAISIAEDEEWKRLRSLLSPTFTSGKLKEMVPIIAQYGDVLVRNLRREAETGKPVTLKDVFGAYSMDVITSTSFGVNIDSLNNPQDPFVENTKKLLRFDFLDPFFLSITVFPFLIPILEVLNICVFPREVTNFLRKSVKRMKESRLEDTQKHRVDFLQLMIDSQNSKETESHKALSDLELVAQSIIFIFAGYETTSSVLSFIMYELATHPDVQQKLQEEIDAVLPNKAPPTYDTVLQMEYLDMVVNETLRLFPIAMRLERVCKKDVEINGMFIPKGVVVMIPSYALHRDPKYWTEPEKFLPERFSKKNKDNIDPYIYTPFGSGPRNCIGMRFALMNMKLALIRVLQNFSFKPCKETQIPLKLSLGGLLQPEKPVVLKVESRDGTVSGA
# 5-hydroxytryptamine receptor 5A, sequence (P47898 whole entry): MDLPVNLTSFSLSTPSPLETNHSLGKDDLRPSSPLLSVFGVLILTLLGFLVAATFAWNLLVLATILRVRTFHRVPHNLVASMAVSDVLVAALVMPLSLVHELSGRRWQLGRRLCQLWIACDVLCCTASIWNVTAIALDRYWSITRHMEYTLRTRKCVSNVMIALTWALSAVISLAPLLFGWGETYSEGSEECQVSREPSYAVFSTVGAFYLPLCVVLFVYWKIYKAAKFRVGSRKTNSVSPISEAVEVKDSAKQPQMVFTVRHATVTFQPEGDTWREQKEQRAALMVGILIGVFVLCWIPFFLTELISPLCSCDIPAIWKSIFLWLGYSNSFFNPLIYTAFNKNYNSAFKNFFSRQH
# Cytochrome P450 2D6, sequence (P10635 whole entry): as the sequence (P10635 whole entry) above
"activity at 40 min, 100 µM [9]",metabolised at 2 h [12],activity at 10 µM [14],activity at 10 µM [15],activity at 25 µM [16],Compound,pKi [1],pKi [2],pKi [3],Activity [20],pKi [24],pKi [25],further results
–,–,–,–,–,CCn1cncc1-c1c[nH]c2ccc(I)cc12,< 5.00,5.78,5.31,–,–,–,–
–,–,–,–,–,Cc1nn(C)c(C)c1-c1cccc(CCN(C)C)c1,–,–,–,–,–,–,pKi [4]: 6.15; pKi [5]: < 6.00; pKi [6]: < 6.00
19.3%,14%,2.9%,43.4%,104%,CCn1cncc1-c1c[nH]c2ccc(C(N)=O)cc12,< 5.00,< 5.00,< 5.00,5.6,–,–,"Ratio Ki [7]: 25; Papp [8]: 2.78 ×10⁻⁶ cm/s; Drug metabolism [10]: Metabolite_Notdetected; metabolised at 2 h [11]: 7%; Retention_time [13]: 1.6 min; pIC50 [17]: 6.51; pIC50 [18]: 5.13; viability at 3 h, 100 µM [19]: 102%; Activity [21]: Active; Activity [22]: Non-Toxic; Activity [23]: Active"
–,–,–,–,–,CCn1cncc1-c1c[nH]c2ccc(S(N)(=O)=O)cc12,< 5.00,5.14,< 5.00,–,< 5.00,5.19,–
–,–,–,–,–,N#CC(C#N)=NNc1cccc(Cl)c1 [CARBONYL CYANIDE M-CHLOROPHENYLHYDRAZONE],–,–,–,–,–,–,Activity [27]: 40%
60%,9%,29.4%,55%,37.2%,Cn1cncc1-c1c[nH]c2ccc(C(N)=O)cc12,< 5.00,5.16,5.25,12.3,6.66,8.22,"Ratio Ki [7]: 37; Drug metabolism [10]: Metabolite_Notdetected; Drug metabolism ([11]; microsomes, 2 h): Metabolite_Notdetected; pIC50 [17]: 5.45; pIC50 [18]: 4.56"
–,–,–,–,–,c1ccc(-c2ccccc2N2CCNCC2)cc1,–,–,–,–,–,–,pKi [28]: 5.92; pKi [29]: 7.12; pKi [30]: 6.22
–,–,–,–,–,N#Cc1ccc(CNC(=O)CCCCCN2CCN(c3ccccc3-c3ccccc3)CC2)cc1,–,–,–,–,–,–,pKi [28]: 6.20; pKi [29]: 6.75
–,–,–,–,–,CCn1cncc1-c1c[nH]c2ccc(C(=O)OC)cc12,< 5.00,5.22,< 5.00,–,< 5.00,6.79,–

Compound,"activity at 40 min, 100 µM [9]",metabolised at 2 h [12],activity at 10 µM [14],activity at 10 µM [15],activity at 25 µM [16],pKi [1],pKi [2],pKi [3],Activity [20],pKi [24],pKi [25],further results
NCCc1c[nH]c2ccc(C(N)=O)cc12,26.3%,2%,95.7%,108%,78.7%,–,–,–,4,–,–,"Papp [8]: 3.54 ×10⁻⁶ cm/s; metabolised at 2 h ([10]; liver microsomes, read-out: Drug metabolism): 26%; metabolised at 2 h [11]: 20%; Retention_time [26]: 1.62 min"
